The EternaBench riboswitch data

System: MS2 coat protein
Test: apparent Kd, MS2 coat protein; higher = weaker binding; RNA-MaP array; FMN 200 µM where present
Outline: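 The apparent Kd is reported as the median of filtered per-cluster binding-curve fits. To get these curves, designs transcribed by stalled E. coli RNA polymerase on Illumina sequencing-chip clusters were titrated with SNAP-549-labelled MS2 coat protein from 0.7 or 1.5 nM, doubling to 3 µM. Titrations were run without and then with constant ligand in 100 mM Tris-HCl pH 7.5, 80 mM KCl, 4 mM MgCl2, BSA, DTT, yeast tRNA and Tween-20, and green signal was normalised to red-channel RNA signal and control-cluster median Fmax.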

[1] = designed as: OFF switch for flavin mononucleotide, no ligand
[2] = ligand present: flavin mononucleotide, designed as: OFF switch for flavin mononucleotide
[3] = designed as: ON switch for flavin mononucleotide, no ligand
[4] = ligand present: flavin mononucleotide, designed as: ON switch for flavin mononucleotide

UUACUAUUGGAGAAGGCUCAAUAAUAUAUAAAGGGAGGAUAUCCAACAUGAGGAUCACCCAUGUUUCACCCAUAUGAGGAUCAC
apparent Kd [1]: 13.1 nM | apparent Kd [2]: 12.5 nM

AGAAACUACGAGAAGGACAUAUGACUAAGACUAAACAUGAGGAUCACCCAUGUAGGAUAUCGUAGUUUCAGGAUCGUGAGAUCA
apparent Kd [1]: 5.75 nM | apparent Kd [2]: 7.87 nM

AGGCCGCUACGCCGGCUUCACGCACAGGAUAUGCAGUUACAUGAGGAUCACCCAUGUGGCCAUGUGCAGAAGGGUGGUUCGUGA
apparent Kd [3]: 22.1 nM | apparent Kd [4]: 5.44 nM

UCUCGUUUCGCAGGAUAUGCUGGUCGGAAAUAAACCGGCCACAUGAGGAUCACCCAUGUGCCACAGCAGAAGGGUGACACUAGA
apparent Kd [3]: 527 nM | apparent Kd [4]: 53.9 nM

UAUAGGCUAGGAUAUACAACACUUGGUUCGAAUGUUUGGAGACAUGAGGAUCACCCAUGUAGAAGGAGCAUUUC
apparent Kd [1]: 64.8 nM | apparent Kd [2]: 190 nM

AGGUCAACCACAGGAUAUGGCUAGCAUAGCUAGCCAGAAGGGUGGUCGUUGCCAUGUAAAUACAUGAGGAUCACCCAUGUAUCC
apparent Kd [3]: 190 nM | apparent Kd [4]: 49.5 nM

AAACAUGUCCGAGGAUAUCUGAGAUCACUUUCAAGAGAAGGCGGACAUGAGGAUCACCCAUGUCUCUCCUCAUCAACUCCAAAU
apparent Kd [1]: 8.01 nM | apparent Kd [2]: 41.9 nM

AAGUAUAAGGGCAUUAAACAUGAGGAUCACCCAUGUACAAUAGAGGAUAUGCAUUUCGGUUUAGAGUAGAAGGUUAGAGAAUAU
apparent Kd [1]: 27.6 nM | apparent Kd [2]: 33.7 nM

GUCGGAAACGACAAUGAUAGGACUGAGGAUAUACAUAAGUUUGUCCAUACAUGAGGAUCACCCAUGUAGAAGGCAGUCCUAUCU
apparent Kd [1]: 6.33 nM | apparent Kd [2]: 15.9 nM

AUCCGACAUGAGGAUCACCCAUGUCAGGAUAUGGACUGACACCGAAAGGAUGGAGGAACCAGAAGGGACUGGGC
apparent Kd [1]: 32.5 nM | apparent Kd [2]: 47.8 nM

UUAUACAUUCGAGGAUAUCGGAGAGAGAUCAUUCGAGAAGGCGAUUCAUGAUGUAUUAUCCUGGACAUGAGGAUCACCCAUGUA
apparent Kd [3]: 101 nM | apparent Kd [4]: 68.1 nM

AGCUGGUGACAGCAUCCAUCCUGACAUGAGGAUCACCCAUGUAGAAGGCUGUACGGUUACCGUACAGAGGAUAUACAAUGAUGG
apparent Kd [1]: 10.1 nM | apparent Kd [2]: 22.3 nM

GGAUUUGGUCCAAUUUCGGUGAGUAAGGAUAUGCAUGGCAUACAUGAGGAUCACCCAUGUUGUCGGCAGAAGGUGCCACAACGU
apparent Kd [3]: 45.7 nM | apparent Kd [4]: 16.3 nM

AAAAGCAACACAGGAUAUAUCACGGGUGAUUUGAUAGAAGGGUGAGCGAAAGAGAGCAACAUGAGGAUCACCCAUGUAUGUUUG
apparent Kd [3]: 304 nM | apparent Kd [4]: 184 nM

UGUACCGUUGGAACGCGUCGAGUACAUGAGGAUCACCCAUGUCAGGAUAUGUGGCGAAAGGUAGCACAGAAGGGACAUAGAAGA
apparent Kd [1]: 32.6 nM | apparent Kd [2]: 92.3 nM

AUACAUGAGGAUCACCCAUGUUACUGGGUCUUUUUAGAACGUAGAAGGAUGUUUUUAUACAUAACAUAGGAUAUACAAUAUUGU
apparent Kd [1]: 51.8 nM | apparent Kd [2]: 48.9 nM

GCCGGAGAAGGAUAUACAUGAGGAUCACCCAUGUUCUUGGGCGAAAUAAAUUCCUAGAGUAGAAGGUCUAGGCA
apparent Kd [1]: 18.7 nM | apparent Kd [2]: 41.5 nM

UGAAUCAAUACAGGAUAUGGUGACGCACAUGAGGAUCACCCAUGUCCGCAGCGUGCUAAGCACGCCCAGAAGGGUAUUGAUCUG
apparent Kd [3]: 1010 nM | apparent Kd [4]: 81 nM

CAGUACUGAGGAUAUACAUGAGGAUCACCCAUGUGUUCCAGCUAGGAAACUAGCAUAAGUAGAAGGCAGUACUG
apparent Kd [1]: 21.2 nM | apparent Kd [2]: 354 nM

ACGAUUCACUCAGGAUAUGUAUCACCUCGUUACCAACAUGAGGAUCACCCAUGUCCGUGGCUCGGACAGAAGGGAGAAGAAUCG
apparent Kd [3]: 733 nM | apparent Kd [4]: 220 nM

UCAUUUCAGUAAGGAUAUUAAAUCAUGACGAUACAUGAGGAUCACCCAUGUUAAGAAGGUACUAAUACAAAUAAUGCAUUGUUC
apparent Kd [1]: 12.8 nM | apparent Kd [2]: 11.1 nM

UUGGAAGUCGUAGGAUAUGUAGGAUAUUCCUACAUGAGGAUCACCCAUGUUGACAUGGAAGAAGGACAGAAGGACGAUGUCCAU
apparent Kd [3]: 642 nM | apparent Kd [4]: 6.99 nM

CUGUUAUAGGUCCAUUUUUUCAACAUGAGGAUCACCCAUGUGCAGGAUAUCGUGUUAAUUUUCAUCGAGAAGGGCAUAGUCACG
apparent Kd [1]: 30.1 nM | apparent Kd [2]: 63.8 nM

AAACAGUACGAGAAGGGCUACAUGAGGAUCACCCAUGUAGACGGUCGUGUGGCAGGAUAUCGAACACACCGAAAACGGUGCGUU
apparent Kd [1]: 5.32 nM | apparent Kd [2]: 7.09 nM

AUUUGUAAUACAGGAUAUGUUAGUUUACAGUAGAUUGGUUAUUACUCAACUACAGAAGGGUAGUACAUGAGGAUCACCCAUGUA
apparent Kd [3]: 20.7 nM | apparent Kd [4]: 14.8 nM

CGCUACUGCCAGAAGGACAUGAGGAUCACCCAUGUAGGAUAUGGGUGUCGAGGACCAGUGUAGAGAAACUACGCUACAGUAGCG
apparent Kd [3]: 958 nM | apparent Kd [4]: 57.6 nM

UUGUUCUGAGGAUAUACAUGAGGAUCACCCAUGUGUUUCUGCUUGGUGUCUUGCGUUUGUAGAAGGCUGUUCUC
apparent Kd [1]: 26.5 nM | apparent Kd [2]: 28 nM

UAUCGAGUAGCAGGAUAUUAUGUGGCUAAUUCCGAGUCUGAUGCUUCACAUGAGGAUCACCCAUGUAAGAAGGGCUAACUCGGG
apparent Kd [1]: 26.2 nM | apparent Kd [2]: 63.7 nM

GUAAACGAUGAGGAUAUAUGAUAUCAAAGCAUCAUAGAAGGCAUCACAUGAGGAUCACCCAUGUGAUCUUCUUU
apparent Kd [1]: 17.5 nM | apparent Kd [2]: 78.5 nM

AACAGACGUGCUCUGAGUCCACAUGAGGAUCACCCAUGUGAGAGAAGGACCCUCGAGAGAGUUGGGUAGGAUAUCUCCGAUGGG
apparent Kd [1]: 27 nM | apparent Kd [2]: 80.5 nM

CUUUUGUGAGGAUAUCAGUAGUAAAUAAAUAAAAUUAAUACUGAGAAGGCACAUGAGGAUCACCCAUGUUCCUC
apparent Kd [1]: 33.1 nM | apparent Kd [2]: 162 nM

GGGUGAGCUCAAGGAUAUCCAAAAUGGUUACAUGAGGAUCACCCAUGUCCAGGCGAAUAAAGGCCGGAGAAGGUGAGGGCCCUC
apparent Kd [3]: 60.2 nM | apparent Kd [4]: 156 nM

ACCUUACAUGAGGAUCACCCAUGUUAGGAUAUCUCGCUUUCGCUGUCACAGCGCAAGCAGAGAAGGGACACGGG
apparent Kd [1]: 33.9 nM | apparent Kd [2]: 64.5 nM

UAAGAUUAUGUAGGAUAUGGUUAUCUAUGUCUAGUUACUAGACAUAGAUAACCAGAAGGACAUGAGGAUCACCCAUGUUGAACG
apparent Kd [1]: 7.73 nM | apparent Kd [2]: 16.9 nM

GUUUACCGAGGAUAUACAUGAGGAUCACCCAUGUUCCUAACAAACGUCGGUUCAGCGUGUAGAAGGCGGACCUA
apparent Kd [1]: 17.9 nM | apparent Kd [2]: 28.4 nM

GAAAACGGAGAGGAUAUUUGAGAUCAAAGCUCCAAAGAAGGCUCCACAUGAGGAUCACCCAUGUGGUCUUCAAA
apparent Kd [1]: 13.5 nM | apparent Kd [2]: 111 nM

UGUCGGAGCAGAGGAUAUUACAUGAGGAUCACCCAUGUAUGAACCAAUAGCUGGAAACAGCAAUGUAAGAAGGGUGCUCCGACA
apparent Kd [1]: 6.09 nM | apparent Kd [2]: 13.2 nM

CGGUGCUGAGGAUAUACAUGAGGAUCACCCAUGUGUUCUAGCUAGCGUACUGGCAGAUGUAGAAGGCGGUACUG
apparent Kd [1]: 18.2 nM | apparent Kd [2]: 75.7 nM

AGAAACUACGAGAAGGACAUGUGGUCCAAAACAAACAUGAGGAUCACCCAUGUAGGAUAUCGUAGUUUCAGGAUCGUGAGAUCA
apparent Kd [1]: 284 nM | apparent Kd [2]: 61.8 nM

UGAAAUCAUGUAGGAUAUGCAUGGCGAAGCUACGCAGAAGGACAUGAGGAUCACCCAUGUGCUAGCUACCGAGUUCGGUGGCAA
apparent Kd [1]: 103 nM | apparent Kd [2]: 215 nM

GGAGACCUCACAGGAUAUGCUGGACUUUGUCCAGCAGAAGGGUGAAAACAUGAGGAUCACCCAUGUAUGGUCUCCAAAUUUAAA
apparent Kd [3]: 200 nM | apparent Kd [4]: 13.2 nM

AUCUAGUCAGGAUAUACGAACCGAUGAAUCGGACGGAACGAACAUGAGGAUCACCCAUGUAGAAGGGACACUCA
apparent Kd [1]: 162 nM | apparent Kd [2]: 163 nM

UUGGACAGCUAGAACUGUUAAGUACAUGAGGAUCACCCAUGUCAGGAUAUCCUUCCGCAAUGCGAGGAGAAGGGACAGGGUCCC
apparent Kd [1]: 53.7 nM | apparent Kd [2]: 124 nM

AAAUUGCUAGAGGAUAUCGGAUAGGAUCUAUUACGAGAAGGUUAGACAUGAGGAUCACCCAUGUUCUGUUGGGA
apparent Kd [1]: 42.6 nM | apparent Kd [2]: 123 nM

UAAGUAAGUGCAGGAUAUUUAAGAAGAACAUGAGGAUCACCCAUGUGAGGAUCACCCAUGUAAAAGGAGAAGGGCAGAGUAUGA
apparent Kd [1]: 960 nM | apparent Kd [2]: 1220 nM

GUCAGUGUGGUAGGAUAUCGAAACGGUCAGUUACGAGAAGGGCUACAUGAGGAUCACCCAUGUAUCCAGGAUCGGCUUACAGUA
apparent Kd [1]: 6.16 nM | apparent Kd [2]: 6.27 nM

GGGUACAUCGGAGGAUAUCAUGUAAAUACAUGAGGAUCACCCAUGUCGAUGGAGACAGCGGAGAUUGAGAAGGCCGAUGUACCG
apparent Kd [3]: 105 nM | apparent Kd [4]: 190 nM

AAACAUGUCCGAGGAUAUCUGGAAACAUUUUCAAGAGAAGGCGGACAUGAGGAUCACCCAUGUCUCUCCUCAUCCAAUCCAAGU
apparent Kd [1]: 9.36 nM | apparent Kd [2]: 46.4 nM
